Experimental data published in ChEMBL document CHEMBL1148377, “Identification of novel binding interactions in the development of potent, selective 2-naphthamidine inhibitors of urokinase. Synthesis, structural analysis, and SAR of N-phenyl amide 6-substitution” (J Med Chem, 2004).

Legend:
[1] = biological target: Urokinase-type plasminogen activator (Homo sapiens, UniProt P00749)
Plasminogen = Plasminogen (Homo sapiens, UniProt P00747); test: Binding affinity towards human plasmin.
Outline: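 Uses human plasmin at 18 nM with S-2251 (H-D-Val-Leu-Lys-pNA) at 360 μM. The buffer was 50 mM Tris/0.15 M NaCl + 0.5% Pluronic F-68, pH 7.4, and compounds were added in DMSO at 0.01–250 μM. After substrate start, absorbance at 405 nm was tracked for 15 min. Percent inhibition came from rates, and Ki from percent inhibition with established Km values.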

Plasma kallikrein = Plasma kallikrein (Homo sapiens, UniProt P03952); test: Binding affinity against human plasma kallikrein.; type: cell-free
Outline: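 Enzyme: human plasma kallikrein at 100 ng/mL. Substrate: S-2302 (H-D-Pro-Phe-Arg-pNA) at 330 μM. Conditions were pH 7.4, 50 mM Tris/0.15 M NaCl/0.5% Pluronic F-68, with compounds from DMSO at 0.01–250 μM. Substrate addition started each reaction, followed by pNA release at 405 nm over 15 min. Ki was calculated from rate-based percent inhibition using previously established Km.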

Prothrombin = Prothrombin (Homo sapiens, UniProt P00734); test: Binding affinity against human alpha thrombin.
[2] = biological target: Tissue-type plasminogen activator (Homo sapiens, UniProt P00750); test: Binding affinity towards human Tissue type plasminogen activator.
Outline: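 Human tPA (1 μg/mL) was run against S-2288 (H-D-Ile-Pro-Arg-pNA) at 1350 μM in Tris 50 mM/NaCl 0.15 M/0.5% Pluronic F-68 buffer at pH 7.4. Test agents in DMSO spanned 0.01–250 μM. Substrate addition began the reaction, and p-nitroaniline formation at 405 nm was followed for 15 min. Ki derived from percent inhibition and previously determined Km.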

Chain of Tissue-type plasminogen activator (P00750 whole entry): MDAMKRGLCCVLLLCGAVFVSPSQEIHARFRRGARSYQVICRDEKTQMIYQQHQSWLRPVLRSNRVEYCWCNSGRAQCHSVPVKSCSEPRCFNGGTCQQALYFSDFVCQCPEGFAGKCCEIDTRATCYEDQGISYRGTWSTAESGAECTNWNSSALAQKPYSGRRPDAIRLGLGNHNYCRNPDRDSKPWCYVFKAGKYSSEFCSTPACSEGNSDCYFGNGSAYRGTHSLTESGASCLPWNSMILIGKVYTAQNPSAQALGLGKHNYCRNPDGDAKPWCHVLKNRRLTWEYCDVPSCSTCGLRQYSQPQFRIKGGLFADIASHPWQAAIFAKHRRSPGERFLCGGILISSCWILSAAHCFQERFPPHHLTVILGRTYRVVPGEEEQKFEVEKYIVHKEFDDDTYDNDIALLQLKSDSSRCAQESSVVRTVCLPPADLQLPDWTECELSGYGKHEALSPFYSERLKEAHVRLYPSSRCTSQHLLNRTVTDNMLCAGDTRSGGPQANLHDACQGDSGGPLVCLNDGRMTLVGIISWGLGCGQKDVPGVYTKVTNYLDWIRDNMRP
Chain of Plasminogen (P00747 97-580 limits assumed): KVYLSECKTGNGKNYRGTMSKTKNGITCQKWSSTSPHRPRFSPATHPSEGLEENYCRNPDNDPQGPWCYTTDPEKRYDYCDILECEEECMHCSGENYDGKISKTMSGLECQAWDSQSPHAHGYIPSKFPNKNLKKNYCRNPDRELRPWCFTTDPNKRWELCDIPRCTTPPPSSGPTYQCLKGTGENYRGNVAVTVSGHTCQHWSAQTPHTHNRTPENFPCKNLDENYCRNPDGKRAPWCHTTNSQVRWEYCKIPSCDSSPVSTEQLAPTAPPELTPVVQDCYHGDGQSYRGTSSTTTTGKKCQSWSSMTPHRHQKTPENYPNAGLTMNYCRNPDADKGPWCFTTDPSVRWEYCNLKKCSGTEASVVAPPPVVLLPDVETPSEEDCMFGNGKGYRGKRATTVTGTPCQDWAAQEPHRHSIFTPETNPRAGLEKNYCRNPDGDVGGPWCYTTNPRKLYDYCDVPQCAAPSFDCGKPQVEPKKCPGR
Chain of Plasminogen (P00747 581-810 limits assumed): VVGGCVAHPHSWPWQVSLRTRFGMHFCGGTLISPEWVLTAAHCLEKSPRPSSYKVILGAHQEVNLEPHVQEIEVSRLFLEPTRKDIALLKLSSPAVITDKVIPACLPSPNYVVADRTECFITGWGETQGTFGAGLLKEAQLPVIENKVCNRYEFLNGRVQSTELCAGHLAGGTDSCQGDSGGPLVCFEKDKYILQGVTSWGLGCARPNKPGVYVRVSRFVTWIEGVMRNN
Chain of Plasma kallikrein (P03952 20-390 limits assumed): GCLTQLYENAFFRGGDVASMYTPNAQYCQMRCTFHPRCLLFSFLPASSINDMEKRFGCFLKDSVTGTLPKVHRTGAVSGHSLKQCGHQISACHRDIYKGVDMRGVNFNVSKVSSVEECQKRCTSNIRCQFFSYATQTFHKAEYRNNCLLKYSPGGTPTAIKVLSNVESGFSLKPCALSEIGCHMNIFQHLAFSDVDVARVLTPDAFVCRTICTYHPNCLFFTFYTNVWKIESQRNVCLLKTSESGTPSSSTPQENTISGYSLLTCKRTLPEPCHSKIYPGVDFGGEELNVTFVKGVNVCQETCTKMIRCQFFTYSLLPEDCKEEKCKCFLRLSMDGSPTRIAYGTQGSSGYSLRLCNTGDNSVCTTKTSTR
Chain of Plasma kallikrein (P03952 391-638 limits assumed): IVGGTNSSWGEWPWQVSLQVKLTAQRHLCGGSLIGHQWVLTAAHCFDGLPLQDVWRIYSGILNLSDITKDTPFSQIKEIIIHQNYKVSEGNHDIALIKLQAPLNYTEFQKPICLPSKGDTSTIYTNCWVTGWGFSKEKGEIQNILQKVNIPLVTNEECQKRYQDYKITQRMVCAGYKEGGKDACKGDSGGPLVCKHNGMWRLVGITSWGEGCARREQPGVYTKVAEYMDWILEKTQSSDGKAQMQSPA

| SMILES | Ki [1] [nM] | Ki (Plasminogen) [nM] | Ki (Plasma kallikrein) [nM] | Ki (Prothrombin) [nM] | Ki [2] [nM] |
| --- | --- | --- | --- | --- | --- |
| CCC(CC)Oc1cccc(NC(=O)c2ccc3cc(C(=N)N)ccc3c2)c1 | 104 | – | – | – | – |
| CC(C)Oc1cccc(NC(=O)c2ccc3cc(C(=N)N)ccc3c2)c1 | – | 554 | 1370 | 3490 | 2370 |
| COc1cc(NC(=O)c2ccc3cc(C(=N)N)ccc3c2)cc(OC)c1 | 139 | – | – | – | – |
| N=C(N)c1ccc2cc(C(=O)Nc3cccc(Oc4ccccc4)c3)ccc2c1 | 517 | – | – | – | – |
| [H]/N=C(\N)c1ccc2cc(C(=O)Nc3ccc(CN)cc3)ccc2c1 | – | 16000 | 7170 | > 100000 | 58400 |
| N=C(N)c1ccc2ccccc2c1 | 5910 | 51300 | 22500 | – | > 100000 |
| N#Cc1ccc2cc(NC(=O)c3ccccc3)ccc2c1 | – | 5560 | 8000 | 17600 | > 100000 |
| CN(C(=O)c1ccc2cc(C(=N)N)ccc2c1)c1ccccc1 | 15500 | – | – | – | – |
| CC(C)Oc1cc(NC(=O)c2ccc3cc(C(=N)N)ccc3c2)cc(OC(C)C)c1 | 28 | 1060 | 4300 | 21700 | 790 |
| CC(C)Oc1cc(NC(=O)c2ccc3cc(C(=N)N)ccc3c2)cc(OC2CCCC2)c1 | 22 | 966 | 3330 | 21600 | 844 |
| CNC(=O)c1ccc2cc(C(=N)N)ccc2c1 | 8700 | – | – | – | – |

Now from value to compound:

| Ki [1] [nM] | Ki (Plasminogen) [nM] | Ki (Plasma kallikrein) [nM] | Ki (Prothrombin) [nM] | Ki [2] [nM] | SMILES |
| --- | --- | --- | --- | --- | --- |
| 233 | – | – | – | – | COc1cccc(NC(=O)c2ccc3cc(C(=N)N)ccc3c2)c1 |
| – | 1030 | 112 | 6920 | 2320 | N=C(N)c1ccc2cc(C(=O)Nc3ccc4c(c3)CCNC4)ccc2c1 |
| – | 498 | 2720 | 5580 | 3390 | N=C(N)c1ccc2cc(C(=O)Nc3cccc(OC4CCCC4)c3)ccc2c1 |
| 326 | 1970 | 2430 | 2350 | > 100000 | N=C(N)c1ccc2cc(C(=O)Nc3ccc(C(N)=O)cc3)ccc2c1 |
| 161 | – | – | – | – | CC(C)CC1=NCCc2ccc(NC(=O)c3ccc4cc(C(=N)N)ccc4c3)cc21 |
| – | 631 | 230 | 5720 | 1120 | CC(C)C1NCCc2ccc(NC(=O)c3ccc4cc(C(=N)N)ccc4c3)cc21 (stereo not drawn) |
| 167 | – | – | – | – | N=C(N)c1ccc2cc(C(=O)Nc3cccc(CC4CCCC4)c3)ccc2c1 |
| 26.5 | 833 | 400 | 10200 | 3950 | N=C(N)c1ccc2cc(C(=O)Nc3ccc4c(c3)C(C3CCCC3)NCC4)ccc2c1 (stereo not drawn) |
| 35.5 | 765 | 849 | 5310 | 3130 | N=C(N)c1ccc2cc(C(=O)Nc3ccc4c(c3)C(C3CCCC3)=NCC4)ccc2c1 |
| – | 1950 | 2500 | 5640 | 31800 | N=C(N)c1ccc2cc(C(=O)Nc3ccccc3)ccc2c1 |
| – | 3820 | 2570 | 35100 | 8350 | N=C(N)c1ccc2cc(C(=O)Nc3ccc(CO)cc3)ccc2c1 |
| – | 768 | 436 | 4990 | 1840 | CC(C)C1=NCCc2ccc(NC(=O)c3ccc4cc(C(=N)N)ccc4c3)cc21 |
| 736 | 3870 | 18100 | 43700 | 83900 | CCc1ccc(NC(=O)c2ccc3cc(C(=N)N)ccc3c2)cc1 |
| – | 1120 | 145 | 6440 | 1650 | CCC1CNCc2ccc(NC(=O)c3ccc4cc(C(=N)N)ccc4c3)cc21 (stereo not drawn) |
| 123 | 1190 | 1350 | 7310 | > 50000 | CC(C)CC1NCCc2ccc(NC(=O)c3ccc4cc(C(=N)N)ccc4c3)cc21 (stereo not drawn) |
| 82 | – | – | – | – | CCOc1cccc(NC(=O)c2ccc3cc(C(=N)N)ccc3c2)c1 |
